From ChEMBL document CHEMBL5661985, “In silico design of novel probes for the atypical opioid receptor MRGPRX2” (Nat Chem Biol, 2017) come the findings set out here.

Assay [1] deals with T1, Mitogen-activated protein kinase 10 (Homo sapiens, UniProt P53779). In words: Binding affinity to JNK3 (unknown origin) assessed dissociation constant by Kinome scan method.
Assay [2] deals with T2, Mitogen-activated protein kinase 8 (Homo sapiens, UniProt P45983). Description: Inhibition of JNK1 (unknown origin) by Kinome scan method.
T2 sequence (P45983 whole entry): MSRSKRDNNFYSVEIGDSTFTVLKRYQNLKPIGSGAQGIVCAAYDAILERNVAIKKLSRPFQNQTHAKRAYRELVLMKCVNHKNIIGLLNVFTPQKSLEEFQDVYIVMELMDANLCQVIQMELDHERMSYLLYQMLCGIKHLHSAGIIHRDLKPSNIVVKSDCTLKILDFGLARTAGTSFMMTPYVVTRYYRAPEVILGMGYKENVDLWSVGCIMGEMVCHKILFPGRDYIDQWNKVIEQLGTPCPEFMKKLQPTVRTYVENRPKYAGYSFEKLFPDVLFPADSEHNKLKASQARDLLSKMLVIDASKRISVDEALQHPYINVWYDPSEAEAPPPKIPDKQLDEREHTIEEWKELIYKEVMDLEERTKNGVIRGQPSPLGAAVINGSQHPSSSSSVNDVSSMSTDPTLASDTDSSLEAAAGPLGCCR
Assay [3] addresses T2, Mitogen-activated protein kinase 8. Description: Binding affinity to JNK1 (unknown origin) assessed dissociation constant by Kinome scan method.
Assay [4] addresses T3, Mas-related G-protein coupled receptor member X2 (Homo sapiens) (UniProt Q96LB1).
T3 sequence (whole entry): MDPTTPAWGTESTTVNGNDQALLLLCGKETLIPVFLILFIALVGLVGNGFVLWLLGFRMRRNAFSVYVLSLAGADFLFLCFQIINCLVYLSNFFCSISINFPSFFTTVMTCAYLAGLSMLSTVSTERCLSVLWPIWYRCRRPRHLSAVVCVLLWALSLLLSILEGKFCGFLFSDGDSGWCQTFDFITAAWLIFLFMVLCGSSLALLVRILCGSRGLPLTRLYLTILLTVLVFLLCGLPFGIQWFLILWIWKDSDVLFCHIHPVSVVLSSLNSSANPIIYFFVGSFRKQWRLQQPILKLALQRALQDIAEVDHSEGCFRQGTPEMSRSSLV
Description: Agonist activity at MRGPRX2 (unknown origin) expressed in HTLA cells assessed as induction of beta-arrestin 2 recruitment <10 uM incubated for 18 to 24 hrs by PRESTO-Tango assay. The class given is functional, cell-based. Conditions: filed as agonist, time 18-24 hrs. In outline:
(§1)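 β-arrestin2 recruitment by PRESTO-Tango: HTLA cells transiently transfected (calcium phosphate) with codon-optimized MRGPRX2-Tango (WT or point mutant) or MRGPRB2-Tango, plated next day 20,000 cells/well on poly-L-lysine; drug in HBSS/20 mM HEPES/0.3% BSA pH 7.4 for 18–24 h; Bright-Glo luminescence (RLU); curves n=3 in triplicate, mutants n=4 in triplicate.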

In assay [5] the target is T4, Tyrosine-protein kinase BTK (Homo sapiens, UniProt Q06187). In words: Inhibition of BTK (unknown origin) by Kinome scan method.
T4 sequence (Q06187 whole entry): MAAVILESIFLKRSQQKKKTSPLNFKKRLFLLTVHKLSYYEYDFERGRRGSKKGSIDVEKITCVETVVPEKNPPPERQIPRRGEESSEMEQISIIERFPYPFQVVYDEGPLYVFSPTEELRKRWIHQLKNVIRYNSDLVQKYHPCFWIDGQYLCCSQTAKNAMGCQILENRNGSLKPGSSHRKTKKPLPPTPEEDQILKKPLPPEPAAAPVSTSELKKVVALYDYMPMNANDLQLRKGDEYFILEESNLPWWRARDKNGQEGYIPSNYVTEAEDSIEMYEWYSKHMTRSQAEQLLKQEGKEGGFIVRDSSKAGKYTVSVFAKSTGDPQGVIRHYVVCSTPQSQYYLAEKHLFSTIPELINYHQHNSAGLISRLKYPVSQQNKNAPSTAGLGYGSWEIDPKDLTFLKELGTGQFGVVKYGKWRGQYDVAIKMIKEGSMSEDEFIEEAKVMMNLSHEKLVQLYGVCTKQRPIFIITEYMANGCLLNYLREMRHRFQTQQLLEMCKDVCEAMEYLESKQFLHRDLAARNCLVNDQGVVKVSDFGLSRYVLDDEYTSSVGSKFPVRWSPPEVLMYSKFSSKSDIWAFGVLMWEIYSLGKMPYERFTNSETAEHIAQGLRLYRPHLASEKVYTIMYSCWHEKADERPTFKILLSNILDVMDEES
Assay [6] concerns the target T1, Mitogen-activated protein kinase 10. Description: Inhibition of JNK3 (unknown origin) by Kinome scan method.
Assay [7] has as its target T3, Mas-related G-protein coupled receptor member X2 (Homo sapiens). Description: Agonist activity at MRGPRX2 (unknown origin) expressed in HTLA cells assessed as induction of beta-arrestin 2 recruitment at 10 uM incubated for 18 to 24 hrs by PRESTO-Tango assay. The class given is functional, cell-based. Conditions: filed as agonist, time 18-24 hrs. In outline: as §1

The target in assay [8] is T4, Tyrosine-protein kinase BTK. In words: Binding affinity to BTK (unknown origin) assessed dissociation constant by Kinome scan method.
The target in assay [9] is T3, Mas-related G-protein coupled receptor member X2 (Homo sapiens). In words: Agonist activity at MRGPRX2 receptor in human LAD2 cells assessed as increase in intracellular calcium release by FLIPR assay. As to conditions: filed as agonist. The class given is functional, cell-based. The procedure, abridged: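 LAD2 human mast cells seeded 50,000/well in Tyrode's buffer with calcium dye, 1 h before drug; 10 s baseline, drug added, fluorescence followed 120 s; expressed as fold calcium release over baseline; n=3 in triplicate.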

Assay [10] concerns the target T5, Mas-related G-protein coupled receptor member X2 (Homo sapiens, UniProt Q96LB1).
T5 sequence (Q96LB1 whole entry): T3 sequence (whole entry)
In words: Agonist activity at MRGPRX2 (unknown origin) expressed in HTLA cells assessed as induction of beta-arrestin 2 recruitment incubated for 18 to 24 hrs by PRESTO-Tango assay. The class given is functional, cell-based. Conditions: read-out: EC50.

The target of assay [11] is T3, Mas-related G-protein coupled receptor member X2 (Homo sapiens). Description: Agonist activity at N-terminal Flag-tagged human MRGPRX2 receptor expressed in tetracycline-induced FLP-IN/T-REX 293 cells assessed as increase in intracellular calcium release < 10 uM by FLIPR assay. In kind it is functional, cell-based. As to conditions: filed as agonist. In outline:
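FLIPR calcium: FLP-IN/T-REX HEK-293-T stable line with N-terminal FLAG codon-optimized receptor, induced 24 h with 1 μg/mL tetracycline in 1% dialyzed FBS (uninduced cells as control); FLIPR calcium dye plus 2.5 mM probenecid 1 h 37°C; 10 s baseline, then drug in HBSS/20 mM HEPES/probenecid pH 7.4, 16-point curve 10 μM to 0.003 nM; fluorescence 120 s; fold over basal, n=3 triplicate.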

Calls of active or inactive are those of the source. No cut-off for these calls is given here.

T1 sequence (P53779 whole entry): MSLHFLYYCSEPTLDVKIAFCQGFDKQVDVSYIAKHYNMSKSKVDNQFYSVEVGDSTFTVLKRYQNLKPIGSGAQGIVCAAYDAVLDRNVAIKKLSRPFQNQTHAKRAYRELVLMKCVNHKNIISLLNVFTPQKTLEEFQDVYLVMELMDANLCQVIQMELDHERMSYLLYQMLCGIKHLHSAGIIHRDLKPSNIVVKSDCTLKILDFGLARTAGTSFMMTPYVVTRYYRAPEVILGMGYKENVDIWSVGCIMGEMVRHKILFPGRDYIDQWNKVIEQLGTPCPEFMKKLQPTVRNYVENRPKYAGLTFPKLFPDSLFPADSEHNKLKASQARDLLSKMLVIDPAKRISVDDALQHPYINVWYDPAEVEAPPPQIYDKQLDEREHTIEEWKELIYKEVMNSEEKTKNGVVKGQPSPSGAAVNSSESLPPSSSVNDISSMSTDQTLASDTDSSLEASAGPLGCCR

`Cc1cc2nc(-c3ccccc3)cc(N3CCC(N(C)C)C3)n2n1` (stereo unspecified): the Kd in [1] was more than 30 µM; in [3], 19 µM; in assay [8], 27 µM. For the same compound, the IC50 in [2], in assay [5] and in assay [6] was 20 µM in each case. Further, the outcome in [4], in assay [7], in assay [9] and in [11] was Active. The EC50 in [10] worked out at 3 µM.
